Data reported in ChEMBL document CHEMBL1156597, “Structure-activity relationship of kahalalide F synthetic analogues” (J Med Chem, 2008).

How the values were obtained:
DU-145 = test: Cytotoxicity against human DU145 cells after 48 hrs by SRB assay; format: functional, cell-based; conditions: Homo sapiens, DU-145, 48 h; for CC50: read-out: LC50 (the source's name)
Procedure, shortened: (§1)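 Cells grown in RPMI 1640 with 10% FBS and penicillin/streptomycin at 37 °C and 5% CO₂, trypsinized, then seeded at 5 × 10³/well. After 18 h drug-free attachment, samples in DMSO/EtOH/PBS (0.5:0.5:99) were added for 48 h continuous exposure. Cells were fixed with cold TCA (1 h, 4 °C) and stained with SRB (10 min). Tris-solubilized stain read at 490 nm. Triplicate wells, mean ± SD; GI₅₀ derived.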

LNCaP = test: Cytotoxicity against human LNcaP cells after 48 hrs by SRB assay; format: functional; conditions: for CC50: read-out: LC50 (the source's name); procedure, shortened: as §1
[1] = Cytotoxicity against human IGROV cells after 48 hrs by SRB assay; format: functional; conditions: for CC50: read-out: LC50 (the source's name); procedure, shortened: as §1
[2] = Cytotoxicity against human IGROV-ET cells after 48 hrs by SRB assay; format: functional; conditions: for CC50: read-out: LC50 (the source's name); procedure, shortened: as §1
SK-BR-3 = test: Cytotoxicity against human SKBR3 cells after 48 hrs by SRB assay; format: functional; conditions: SK-BR-3, 48 h; for GI50: read-out: GI50; for CC50: read-out: LC50 (the source's name); procedure, shortened: as §1
SK-MEL-28 = test: Cytotoxicity against human SK-MEL-28 cells after 48 hrs by SRB assay; format: functional, cell-based; conditions: Homo sapiens, SK-MEL-28, 48 h; for CC50: read-out: LC50 (the source's name); procedure, shortened: as §1
A549 = test: Cytotoxicity against human A549 cells after 48 hrs by SRB assay; format: functional, cell-based; conditions: Homo sapiens, A549, 48 h; procedure, shortened: as §1
K562 = test: Cytotoxicity against human K562 cells after 48 hrs by SRB assay; format: functional; conditions: K562, 48 h; for CC50: read-out: LC50 (the source's name); procedure, shortened: as §1
PANC-1 = test: Cytotoxicity against human PANC1 cells after 48 hrs by SRB assay; format: functional; conditions: PANC-1, 48 h; for CC50: read-out: LC50 (the source's name); procedure, shortened: as §1
HT-29 = test: Cytotoxicity against human HT29 cells after 48 hrs by SRB assay; format: functional, cell-based; conditions: Homo sapiens, HT-29, 48 h; read-out: LC50 (the source's name); procedure, shortened: as §1
LoVo = test: Cytotoxicity against human LoVo cells after 48 hrs by SRB assay; format: functional; conditions: for CC50: read-out: LC50 (the source's name)
HeLa = test: Cytotoxicity against human HeLa cells after 48 hrs by SRB assay; format: functional; conditions: for CC50: read-out: LC50 (the source's name); procedure, shortened: as §1
[3] = Cytotoxicity against human HeLa-APL cells after 48 hrs by SRB assay; format: functional; procedure, shortened: as §1

SMILES | GI50 (DU-145; read-out: GI50) | CC50 (DU-145) | GI50 (LNCaP) | TGI (LNCaP) | CC50 (LNCaP) | GI50 [1] | GI50 ([1]; read-out: GI50) | CC50 [1] | CC50 [2] | CC50 (SK-BR-3) | CC50 (SK-MEL-28) | LC50 (A549) | CC50 (K562) | CC50 (PANC-1) | CC50 (HT-29) | GI50 (LoVo) | TGI (LoVo) | CC50 (LoVo) | CC50 (HeLa) | LC50 (concentration giving 50% net cell kill) [3] | further results
C/C=C1\NC(=O)[C@H](Cc2ccccc2)NC(=O)[C@@H](C(C)C)NC(=O)[C@@H]([C@H](C)CC)NC(=O)[C@H](NC(=O)[C@H](NC(=O)[C@H](CCCN)NC(=O)[C@H]2CCCN2C(=O)[C@H](NC(=O)[C@@H](NC(=O)[C@@H](NC(=O)[C@@H](Cc2ccccc2)NC(=O)CCCC(C)C)[C@@H](C)O)C(C)C)C(C)C)[C@H](C)CC)[C@H](C)OC(=O)[C@H](C(C)C)NC1=O | 3900 nM | 1600 nM | 2280 nM | 3130 nM | 1490 nM | 862 nM | 2010 nM | 449 nM | 680 nM | 1670 nM | 1400 nM | 1840 nM | 2360 nM | 2450 nM | 5590 nM | 2620 nM | 2710 nM | 2800 nM | 1010 nM | 1280 nM | TGI (DU-145): 3680 nM; TGI [2]: 1730 nM; GI50 ([2]; read-out: GI50): 2240 nM; TGI (SK-BR-3): 2190 nM; GI50 (SK-BR-3): 2340 nM; TGI (SK-MEL-28): 2920 nM; GI50 (SK-MEL-28; read-out: GI50): 2640 nM; TGI (A549): 2750 nM; GI50 (A549; read-out: GI50): 2650 nM; GI50 (K562): 3400 nM; TGI (K562): 4680 nM; GI50 (PANC-1): 5440 nM; TGI (PANC-1): 4760 nM; GI50 (HeLa): 2210 nM; TGI (HeLa): 2690 nM; GI50 [3]: 179 nM; TGI [3]: 1700 nM
C/C=C1\NC(=O)[C@H](Cc2ccccc2)NC(=O)[C@@H](C(C)C)NC(=O)[C@@H]([C@H](C)CC)NC(=O)[C@H](NC(=O)[C@H](NC(=O)[C@H](CCCN)NC(=O)[C@H]2CCCN2C(=O)[C@H](NC(=O)[C@@H](NC(=O)[C@@H](NC(=O)[C@H](NC(=O)c2ccc(C(F)(F)F)cc2)C(C)C)[C@@H](C)O)C(C)C)C(C)C)[C@H](C)CC)[C@H](C)OC(=O)[C@H](C(C)C)NC1=O | 310 nM | 800 nM | 341 nM | 621 nM | 799 nM | 236 nM | 247 nM | 321 nM | 294 nM | 223 nM | 809 nM | 473 nM | 2340 nM | 2430 nM | 76.5 nM | 253 nM | 268 nM | 286 nM | 601 nM | 717 nM | GI50 (DU-145): 685 nM; GI50 [2]: 223 nM; GI50 ([2]; read-out: GI50): 140 nM; TGI (SK-BR-3): 289 nM; GI50 (SK-BR-3): 303 nM; GI50 (SK-MEL-28): 823 nM; GI50 (SK-MEL-28; read-out: GI50): 839 nM; GI50 (A549): 254 nM; GI50 (A549; read-out: GI50): 202 nM; GI50 (PANC-1): 1840 nM; TGI (PANC-1): 2260 nM; GI50 (HeLa): 348 nM; TGI (HeLa): 526 nM; GI50 [3]: 519 nM; TGI [3]: 665 nM
C/C=C1\NC(=O)[C@H](Cc2ccccc2)NC(=O)[C@@H](C(C)C)NC(=O)[C@@H]([C@H](C)CC)NC(=O)[C@H](NC(=O)[C@H](NC(=O)[C@H](CCCN)NC(=O)[C@H]2CCCN2C(=O)[C@H](NC(=O)CNC(=O)[C@@H](NC(=O)[C@H](NC(=O)CCCC(C)C)C(C)C)[C@@H](C)O)C(C)C)[C@H](C)CC)[C@H](C)OC(=O)[C@H](C(C)C)NC1=O | – | 1700 nM | 3050 nM | 3320 nM | 1580 nM | – | – | 649 nM | 722 nM | 2850 nM | 1480 nM | 1960 nM | 2500 nM | 2600 nM | 911 nM | 10700 nM | 9720 nM | 4920 nM | 1070 nM | 1360 nM | GI50 (K562): 2570 nM; TGI (K562): 3120 nM
